# According to ChEMBL document CHEMBL1122410, “Synthesis of 3,6-bis(aminoalkoxy)acridines and their effect on the immune System” (1983):
# Calls of active or inactive are those of the source. No cut-off for these calls is given here.
# How the values were obtained:
# Ovis aries [1] = test: Antibody stimulation by serum hemagglutininin titer over the titer for the infected placebo-treated control in sheep red blood cells at 100 mg/Kg of dose; value is 128/16; assay type: functional
# Mus musculus [2] = test: Efficacy against a lethal virus challenge with an interferon sensitive virus, columbia SK was evaluated 14 days postinfection (oral dosing) as number of mice survived out of 15 tested; assay type: functional
# Mus musculus [3] = test: Percent reduction in spleen weight in mice as compared to infected untreated controls at 50 mg/kg; assay type: functional
# Outline: (§1)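 In BALB/c mice infected ip with Rauscher leukemia virus (same-sex, ≥18 g), compound was given orally in 0.2% Noble agar/saline on days 6, 7 and 8 at 25–200 mg/kg. Animals were weighed on day 14. Spleen weight is expressed as percent reduction versus infected placebo-treated controls, and ≥50% reduction counts as active.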
# Ovis aries [4] = test: Antibody stimulation by serum hemagglutininin titer over the titer for the infected placebo-treated control in sheep red blood cells at 25 mg/Kg of dose; value is 32/16; assay type: functional
# Mus musculus [5] = test: Percent reduction in spleen weight in mice as compared to infected untreated controls at 100 mg/kg; assay type: functional; outline: as §1
# Mus musculus [6] = test: Percent reduction in spleen weight in mice as compared to infected untreated controls at 25 mg/kg; assay type: functional
# Outline: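 BALB/c mice of the same sex, weighing at least 18 g and within a 3 g range, were inoculated ip with Rauscher leukemia virus as a 20% (w/v) spleen extract, five per group. Compound in 0.2% Noble agar/saline was given orally on days 6, 7 and 8, with SRBC ip on day 7. Mice were weighed on day 14, and percent spleen-weight reduction was taken versus infected placebo-treated controls.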
# Ovis aries [7] = test: Antibody stimulation by serum hemagglutininin titer over the titer for the infected placebo-treated control in sheep red blood cells at 25 mg/Kg of dose; value is 256/64; assay type: functional
# Ovis aries [8] = test: Antibody stimulation by serum hemagglutininin titer over the titer for the infected placebo-treated control in sheep red blood cells at 100 mg/Kg of dose; value is 32/16; assay type: functional
# Ovis aries [9] = test: Antibody stimulation by serum hemagglutininin titer over the titer for the infected placebo-treated control in sheep red blood cells at 25 mg/Kg of dose; value is 16/16; assay type: functional
# Mus musculus [10] = test: Percent reduction in spleen weight in mice as compared to infected untreated controls at 200 mg/kg; assay type: functional; outline: as §1
# Ovis aries [11] = test: Antibody stimulation by serum hemagglutininin titer over the titer for the infected placebo-treated control in sheep red blood cells at 50 mg/Kg of dose; value is 32/16; assay type: functional
# Ovis aries [12] = test: Antibody stimulation by serum hemagglutininin titer over the titer for the infected placebo-treated control in sheep red blood cells at 50 mg/Kg of dose; value is 128/16; assay type: functional
# Ovis aries [13] = test: Antibody stimulation by serum hemagglutininin titer over the titer for the infected placebo-treated control in sheep red blood cells at 100 mg/Kg of dose; value is 512/32; assay type: functional
# Ovis aries [14] = species on record: Ovis aries; test: Antibody stimulation by serum hemagglutininin titer over the titer for the infected placebo-treated control in sheep red blood cells; value is 128/16; assay type: functional
# Ovis aries [15] = test: Antibody stimulation by serum hemagglutininin titer over the titer for the infected placebo-treated control in sheep red blood cells at 200 mg/Kg of dose; value is 128/16; assay type: functional
# Ovis aries [16] = test: Antibody stimulation by serum hemagglutininin titer over the titer for the infected placebo-treated control in sheep red blood cells at 200 mg/Kg of dose; value is 32/16; assay type: functional
# Ovis aries [17] = test: Antibody stimulation by serum hemagglutininin titer over the titer for the infected placebo-treated control in sheep red blood cells at 100 mg/Kg of dose; value is 64/16; assay type: functional
# Mus musculus [18] = species on record: Mus musculus; test: Percent reduction in spleen weight in mice as compared to infected untreated controls; NA = Not Active; assay type: functional, organism-based; outline: as §1
# Ovis aries [19] = test: Antibody stimulation by serum hemagglutininin titer over the titer for the infected placebo-treated control in sheep red blood cells at 50 mg/Kg of dose; NA = Not Active; assay type: functional, organism-based
# Ovis aries [20] = test: Antibody stimulation by serum hemagglutininin titer over the titer for the infected placebo-treated control in sheep red blood cells at 25 mg/Kg of dose; value is 128/16; assay type: functional
# Ovis aries [21] = test: Antibody stimulation by serum hemagglutininin titer over the titer for the infected placebo-treated control in sheep red blood cells at 50 mg/Kg of dose; value is 64/16; assay type: functional
# Mus musculus [22] = test: Efficacy against a lethal virus challenge with an interferon sensitive virus, columbia SK was evaluated 14 days postinfection (oral dosing) as number of mice survived out of 20 tested; assay type: functional
# Ovis aries [23] = test: Antibody stimulation by serum hemagglutininin titer over the titer for the infected placebo-treated control in sheep red blood cells at 200 mg/Kg of dose; value is 64/16; assay type: functional
# Ovis aries [24] = test: Antibody stimulation by serum hemagglutininin titer over the titer for the infected placebo-treated control in sheep red blood cells at 50 mg/Kg of dose; value is 256/32; assay type: functional
# Ovis aries [25] = test: Antibody stimulation by serum hemagglutininin titer over the titer for the infected placebo-treated control in sheep red blood cells at 50 mg/Kg of dose; value is 1024/32; assay type: functional
# Mus musculus [26] = test: Efficacy against a lethal virus challenge with an interferon sensitive virus, columbia SK was evaluated 14 days postinfection (oral dosing) as number of mice survived out of 15 tested; NT = Not tested; assay type: functional
# Ovis aries [27] = species on record: Ovis aries; test: Antibody stimulation by serum hemagglutininin titer over the titer for the infected placebo-treated control in sheep red blood cells; NA = Not active; assay type: functional, organism-based
# Ovis aries [28] = species on record: Ovis aries; test: Antibody stimulation by serum hemagglutininin titer over the titer for the infected placebo-treated control in sheep red blood cells; NA=Not active; assay type: functional, organism-based
smiles,measurement,setting,value
CCN(CC)CCOc1ccc2cc3ccc(OCCN(CC)CC)c(Cl)c3nc2c1Cl,Antibody stimulation,Ovis aries [1],128
same,Survivors,Mus musculus [2],7
same,Reduction,Mus musculus [3],86%
Cl.NCCOc1ccc2cc3ccc(OCCN)cc3nc2c1.O,Antibody stimulation,Ovis aries [4],32
same,Reduction,Mus musculus [5],40%
same,Survivors,Mus musculus [2],1
O=P1(N(CCCl)CCCl)NCCCO1 (stereo unspecified) [CYCLOPHOSPHAMIDE ANHYDROUS],Reduction,Mus musculus [6],102%
CCN(CC)CCOc1cc2nc3cc(OCCN(CC)CC)c(C)cc3cc2cc1C.Cl.O,Reduction,Mus musculus [5],21%
same,Antibody stimulation,Ovis aries [7],256
same,Survivors,Mus musculus [2],4
CCN(CC)CCOc1cc([N+](=O)[O-])c2cc3cc([N+](=O)[O-])c(OCCN(CC)CC)c(Cl)c3nc2c1Cl,Antibody stimulation,Ovis aries [8],32
same,Survivors,Mus musculus [2],3
same,Reduction,Mus musculus [3],46%
CN(C)CCCOc1ccc2cc3ccc(OCCCN(C)C)cc3nc2c1.Cl.O,Antibody stimulation,Ovis aries [9],16
same,Reduction,Mus musculus [10],54%
same,Survivors,Mus musculus [2],9
CN1CCN(CCOc2ccc3cc4ccc(OCCN5CCN(C)CC5)cc4nc3c2)CC1,Antibody stimulation,Ovis aries [11],32
same,Survivors,Mus musculus [2],1
same,Reduction,Mus musculus [3],75%
CCNCCOc1ccc2cc3ccc(OCCNCC)cc3nc2c1.Cl.O,Antibody stimulation,Ovis aries [4],32
same,Reduction,Mus musculus [5],89%
same,Survivors,Mus musculus [2],7
CNCCOc1ccc2cc3ccc(OCCNC)cc3nc2c1.Cl,Reduction,Mus musculus [5],86%
same,Survivors,Mus musculus [2],1
same,Antibody stimulation,Ovis aries [12],128
CC(C)NCCOc1ccc2cc3ccc(OCCNC(C)C)cc3nc2c1.Cl,Reduction,Mus musculus [10],96%
same,Antibody stimulation,Ovis aries [13],512
same,Survivors,Mus musculus [2],15
CCN(CC)CCOc1ccc2cc3cc(N)c(OCCN(CC)CC)c(Cl)c3nc2c1Cl.Cl.O,Antibody stimulation,Ovis aries [14],128
same,Reduction,Mus musculus [6],55%
CCCNCCCOc1ccc2cc3ccc(OCCCNCCC)cc3nc2c1.Cl.O,Reduction,Mus musculus [10],96%
same,Survivors,Mus musculus [2],13
CCCCNCCOc1ccc2cc3ccc(OCCNCCCC)cc3nc2c1.Cl.O,Reduction,Mus musculus [5],92%
same,Antibody stimulation,Ovis aries [15],128
same,Survivors,Mus musculus [2],7
CCNCCCOc1ccc2cc3ccc(OCCCNCC)cc3nc2c1.Cl.O,Reduction,Mus musculus [10],78%
same,Survivors,Mus musculus [2],7
same,Antibody stimulation,Ovis aries [16],32
CCN(CC)CCOc1ccc2cc3ccc(OCCN(CC)CC)c(Br)c3nc2c1Br,Reduction,Mus musculus [10],92%
same,Antibody stimulation,Ovis aries [17],64
same,Survivors,Mus musculus [2],6
Cl.c1cc2cc3ccc(OCCN4CCCCC4)cc3nc2cc1OCCN1CCCCC1,Reduction,Mus musculus [5],62%
same,Antibody stimulation,Ovis aries [1],128
same,Survivors,Mus musculus [2],5
Cl.OCCNCCOc1ccc2cc3ccc(OCCNCCO)cc3nc2c1,Antibody stimulation,Ovis aries [8],32
same,Survivors,Mus musculus [2],3
same,Reduction,Mus musculus [3],35%
CCN(CC)CCOc1ccc2cc3cc([N+](=O)[O-])c(OCCN(CC)CC)c(Br)c3nc2c1Br,Reduction,Mus musculus [18],inactive
same,Survivors,Mus musculus [2],5
same,Antibody stimulation,Ovis aries [19],inactive
CCN(CC)CCOc1ccc2cc3ccc(OCCN(CC)CC)c([N+](=O)[O-])c3nc2c1[N+](=O)[O-],Reduction,Mus musculus [5],108%
same,Antibody stimulation,Ovis aries [17],64
same,Survivors,Mus musculus [2],1
CCN(CC)CCCOc1ccc2cc3ccc(OCCCN(CC)CC)cc3nc2c1.Cl.O,Reduction,Mus musculus [5],72%
same,Survivors,Mus musculus [2],13
same,Antibody stimulation,Ovis aries [20],128
CCN(CC)CCOc1ccc2cc3cc([N+](=O)[O-])c(OCCN(CC)CC)c(Cl)c3nc2c1Cl,Reduction,Mus musculus [10],61%
same,Antibody stimulation,Ovis aries [21],64
same,Survivors,Mus musculus [2],1
CCN(CC)CCOc1ccc2c(c1)C(=O)c1cc(OCCN(CC)CC)ccc1-2 [TILORONE],Survivors,Mus musculus [22],5
CCCNCCOc1ccc2cc3ccc(OCCNCCC)cc3nc2c1.Cl.O,Reduction,Mus musculus [5],101%
same,Survivors,Mus musculus [2],10
same,Antibody stimulation,Ovis aries [23],64
CNCCCOc1ccc2cc3ccc(OCCCNC)cc3nc2c1.Cl.O,Antibody stimulation,Ovis aries [4],32
same,Reduction,Mus musculus [5],18%
same,Survivors,Mus musculus [2],8
c1cc2cc3ccc(OCCN4CCCC4)cc3nc2cc1OCCN1CCCC1,Antibody stimulation,Ovis aries [17],64
same,Survivors,Mus musculus [2],5
same,Reduction,Mus musculus [3],82%
CCN(CC)CCOc1ccc2cc3ccc(OCCN(CC)CC)cc3nc2c1.Cl.O,Reduction,Mus musculus [5],70%
same,Survivors,Mus musculus [2],15
same,Antibody stimulation,Ovis aries [24],256
Cl.O.c1cc2cc3ccc(OCCCN4CCCCC4)cc3nc2cc1OCCCN1CCCCC1,Survivors,Mus musculus [2],9
same,Antibody stimulation,Ovis aries [25],1024
same,Reduction,Mus musculus [3],74%
CC(CCOc1ccc2cc3ccc(OCCC(C)N(C)C)cc3nc2c1)N(C)C (stereo unspecified),Survivors,Mus musculus [26],5
CN(C)CCCCOc1ccc2cc3ccc(OCCCCN(C)C)cc3nc2c1.Cl.O,Antibody stimulation,Ovis aries [27],inactive
same,Survivors,Mus musculus [2],2
same,Reduction,Mus musculus [3],52%
CCC(CO)NCCCOc1ccc2cc3ccc(OCCCNC(CC)CO)cc3nc2c1.Cl.O (stereo unspecified),Reduction,Mus musculus [5],74%
same,Antibody stimulation,Ovis aries [28],inactive
